{
  "source": "ChEMBL document CHEMBL4364284",
  "about": "“Design, Synthesis, and Efficacy Testing of Nitroethylene- and 7-Nitrobenzoxadiazol-Based Flavodoxin Inhibitors against Helicobacter pylori Drug-Resistant Clinical Strains and in Helicobacter pylori-Infected Mice” (J Med Chem, 2019)",
  "key": {"[1]": {"assay": "Toxicity in specific-pathogen-free C57BL/6J mouse assessed as histopathological changes in lung at 10 to 40 mg/100g, po administered daily via gavage for 8 days hematoxylin-eosin staining based assay", "assay_type": "organism-based", "conditions": "in vivo, 192 h", "how_it_was_run": "(§1)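 Controls received olive oil with 5% DMSO. Blood by cardiac puncture was analysed for biochemistry on an automatic analyser. Heart, stomach, liver, lung and kidney sections were H&E-stained for histopathology.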"}, "[2]": {"assay": "Toxicity in specific-pathogen-free C57BL/6J mouse assessed as histopathological changes in liver at 10 to 40 mg/100g, po administered daily via gavage for 8 days hematoxylin-eosin staining based assay", "assay_type": "organism-based", "conditions": "in vivo, 192 h", "how_it_was_run": "as §1"}, "[3]": {"assay": "Therapeutic index, ratio of MCC50 for human HeLa cells to MIC for inhibition of flavodoxin in Helicobacter pylori SS1 assessed as reduction in bacterial growth", "assay_type": "toxicity", "conditions": "HeLa cells versus Helicobacter pylori SS1, read-out: TI", "how_it_was_run": "(§2)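 TI is MCC50/MIC. For MCC50, HeLa cells (30 000/well, DMEM with 10% FBS) were exposed to compound at 25–1000 μM final. Viability by XTT at 450/650 nm; MCC50 is the concentration giving 50% lysis from viability curves. Run twice in triplicate.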"}, "[4]": {"target": "T1, Flavodoxin (Helicobacter pylori (strain ATCC 700392 / 26695) (Campylobacter pylori)) (UniProt O25776)", "T1 sequence (whole entry)": "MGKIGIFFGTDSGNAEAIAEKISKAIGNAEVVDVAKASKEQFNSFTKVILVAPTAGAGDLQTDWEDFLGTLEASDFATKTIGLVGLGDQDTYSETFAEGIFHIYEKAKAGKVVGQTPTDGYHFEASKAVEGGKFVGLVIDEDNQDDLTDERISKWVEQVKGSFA", "assay": "Inhibition of flavodoxin in Mnz-resistant Helicobacter pylori NCTC 11637 ATCC 43504 assessed as reduction in bacterial growth measured after 48 hrs by resazurin staining-based microdilution method", "conditions": "Helicobacter pylori NCTC 11637 = CCUG 17874 = ATCC 43504", "how_it_was_run": "(§3)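 Broth microdilution in brain heart infusion with 4% FBS. Inoculum diluted to OD600 0.01. Two-fold dilutions from a DMSO stock cover 64–0.031 μg/mL, with DMSO ≤1% v/v. Incubated 48 h at 37 °C under microaerophilic conditions. MIC is the lowest concentration giving complete growth inhibition, read by resazurin colour change and confirmed by spotting on blood agar. Run twice in triplicate.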"}, "Escherichia coli": {"test_system": "Escherichia coli", "assay": "Effect on growth of Escherichia coli DH5[alpha] after 48 hrs by resazurin-dye based microdilution assay", "assay_type": "organism-based"}, "Helicobacter pylori": {"test_system": "Helicobacter pylori", "assay": "Antibacterial activity against Helicobacter pylori SS1 infected in NMRI mouse assessed as reduction in gastric colonization at 1 mg/100g, po administered daily via gavage for 8 days starting from 1 week post-infection and measured 8 days post-last dose", "assay_type": "functional, organism-based", "how_it_was_run": "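Female 6-week-old SPF NMRI mice, 7 per condition, infected orogastrically on days 1 and 3 with 100 μL Hp SS1 (5 × 10^8 CFU/mL). From day 8, compound given daily by oral gavage for 8 days in 100 μL of 5–10% DMSO/95–90% olive oil. Sacrificed day 24; stomach homogenate CFU/g counted after 5 days microaerophilic culture at 37 °C. Infected vehicle-treated controls; Mann-Whitney U and unpaired t tests, p ≤ 0.05.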"}, "[5]": {"assay": "Therapeutic index, ratio of MCC50 for human HeLa cells to MIC for inhibition of flavodoxin in Helicobacter pylori ATCC 700392 26695 assessed as reduction in bacterial growth", "assay_type": "toxicity", "conditions": "HeLa cells versus Helicobacter pylori ATCC 700392 26695, read-out: TI", "how_it_was_run": "as §2"}, "[6]": {"target": "T1, Flavodoxin (Helicobacter pylori (strain ATCC 700392 / 26695) (Campylobacter pylori))", "assay": "Inhibition of flavodoxin in Helicobacter pylori SS1 assessed as reduction in bacterial growth measured after 48 hrs by resazurin staining-based microdilution method", "how_it_was_run": "as §3"}, "[7]": {"assay": "Therapeutic index, ratio of MCC50 for human HeLa cells to MIC for inhibition of flavodoxin in Mnz-resistant Helicobacter pylori NCTC 11637 ATCC 43504 assessed as reduction in bacterial growth", "assay_type": "toxicity", "conditions": "read-out: TI", "how_it_was_run": "as §2"}, "[8]": {"assay": "Toxicity in specific-pathogen-free C57BL/6J mouse assessed as histopathological changes in heart at 10 to 40 mg/100g, po administered daily via gavage for 8 days hematoxylin-eosin staining based assay", "assay_type": "organism-based", "conditions": "in vivo, 192 h", "how_it_was_run": "as §1"}, "[9]": {"target": "T1, Flavodoxin (Helicobacter pylori (strain ATCC 700392 / 26695) (Campylobacter pylori))", "assay": "Binding affinity to Helicobacter pylori flavodoxin by isothermal titration calorimetric method"}, "[10]": {"assay": "Toxicity in specific-pathogen-free C57BL/6J mouse assessed as histopathological changes in stomach by measuring necrosis of epithelium at 20 to 40 mg/100g, po […] hematoxylin-eosin staining based assay", "assay_type": "organism-based", "conditions": "in vivo, 192 h"}, "Staphylococcus aureus": {"test_system": "Staphylococcus aureus", "assay": "Effect on growth of Staphylococcus aureus ATCC 1228 after 48 hrs by resazurin-dye based microdilution assay", "assay_type": "organism-based"}, "[11]": {"assay": "Toxicity in specific-pathogen-free C57BL/6J mouse assessed as hair loss at 40 mg/100g, po administered daily via gavage for 8 days", "assay_type": "organism-based", "conditions": "in vivo, 192 h"}, "[12]": {"assay": "Cytotoxicity against human HeLa cells assessed as reduction in cell viability by XTT assay", "assay_type": "cell-based", "conditions": "read-out: MCC50", "how_it_was_run": "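HeLa cells grown in DMEM with 10% FBS, penicillin and streptomycin at 37 °C, 5% CO2; 30 000 cells/well. XTT viability read at 450 and 650 nm. MCC50 (50% lysis) came from viability-versus-concentration curves. Two experiments, each in triplicate.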"}, "[13]": {"assay": "Toxicity in NMRI mouse infected with Helicobacter pylori SS1 assessed as change in body weight at 0.1 to 10 mg/100g, po administered daily via gavage for 8 days starting from 1 week post-infection", "assay_type": "organism-based", "conditions": "in vivo"}, "[14]": {"assay": "Toxicity in specific-pathogen-free C57BL/6J mouse assessed as histopathological changes in stomach by measuring inflammation at 20 to 40 mg/100g, po […] hematoxylin-eosin staining based assay", "assay_type": "organism-based", "conditions": "in vivo, 192 h"}, "[15]": {"assay": "Toxicity in specific-pathogen-free C57BL/6J mouse assessed as histopathological changes in kidney at 10 to 40 mg/100g, po administered daily via gavage for 8 days hematoxylin-eosin staining based assay", "assay_type": "organism-based", "conditions": "in vivo, 192 h", "how_it_was_run": "as §1"}, "[16]": {"target": "T1, Flavodoxin (Helicobacter pylori (strain ATCC 700392 / 26695) (Campylobacter pylori))", "assay": "Binding affinity to Helicobacter pylori flavodoxin by thermal upshift assay"}, "[17]": {"assay": "Toxicity in specific-pathogen-free C57BL/6J mouse assessed as change in biochemical parameters at 10 to 40 mg/100g, po administered daily via gavage for 8 days", "assay_type": "organism-based", "conditions": "in vivo, 192 h", "how_it_was_run": "as §1"}, "[18]": {"assay": "Toxicity in NMRI mouse infected with Helicobacter pylori SS1 assessed as change in appetite at 0.1 to 10 mg/100g, po administered daily via gavage for 8 days starting from 1 week post-infection", "assay_type": "organism-based", "conditions": "in vivo"}, "[19]": {"assay": "Toxicity in NMRI mouse assessed as change in body weight at 0.1 to 10 mg/100g, po administered daily via gavage for 8 days", "assay_type": "organism-based", "conditions": "in vivo, 192 h"}, "[20]": {"assay": "Toxicity in specific-pathogen-free C57BL/6J mouse assessed as weight loss at 40 mg/100g, po administered daily via gavage for 8 days", "assay_type": "organism-based", "conditions": "in vivo, 192 h"}, "[21]": {"target": "T1, Flavodoxin (Helicobacter pylori (strain ATCC 700392 / 26695) (Campylobacter pylori))", "assay": "Inhibition of flavodoxin in Helicobacter pylori ATCC 700392 26695 assessed as reduction in bacterial growth measured after 48 hrs by resazurin staining-based microdilution method", "conditions": "Helicobacter pylori 26695", "how_it_was_run": "as §3"}, "[22]": {"assay": "Toxicity in specific-pathogen-free C57BL/6J mouse assessed as histopathological changes in stomach by measuring hyperplasia at 20 to 40 mg/100g, […] hematoxylin-eosin staining based assay", "assay_type": "organism-based", "conditions": "in vivo, po, 192 h"}},
  "note": "The source made the active and inactive calls. No cut-off for these calls is given here.",
  "data": [
    {"compound": "O=[N+]([O-])/C=C/c1c(F)cc(Cl)cc1F", "values": [
      {"measurement": "Activity", "setting": "[1]", "value": "Non-Toxic"},
      {"measurement": "Activity", "setting": "[2]", "value": "Non-Toxic"},
      {"measurement": "selectivity ratio", "setting": "[3]", "value": 16},
      {"measurement": "MIC", "setting": "[4]", "value": 2.3, "unit": "µM"},
      {"measurement": "Activity", "setting": "Escherichia coli", "value": "Non-Toxic"},
      {"measurement": "Activity", "setting": "Helicobacter pylori", "value": "Active"},
      {"measurement": "selectivity ratio", "setting": "[5]", "value": 16},
      {"measurement": "MIC", "setting": "[6]", "value": 2.3, "unit": "µM"},
      {"measurement": "selectivity ratio", "setting": "[7]", "value": 16},
      {"measurement": "Activity", "setting": "[8]", "value": "Non-Toxic"},
      {"measurement": "Activity", "setting": "[9]", "value": "Active"},
      {"measurement": "Activity", "setting": "[10]", "value": "Toxic"},
      {"measurement": "Activity", "setting": "Staphylococcus aureus", "value": "Non-Toxic"},
      {"measurement": "Activity", "setting": "[11]", "value": "Toxic"},
      {"measurement": "CC50", "setting": "[12]", "value": 36, "unit": "µM"},
      {"measurement": "Activity", "setting": "[13]", "value": "Non-Toxic"},
      {"measurement": "Activity", "setting": "[14]", "value": "Toxic"},
      {"measurement": "Activity", "setting": "[15]", "value": "Non-Toxic"},
      {"measurement": "Activity", "setting": "[16]", "value": "Active"},
      {"measurement": "Activity", "setting": "[17]", "value": "Non-Toxic"},
      {"measurement": "Activity", "setting": "[18]", "value": "Non-Toxic"},
      {"measurement": "Activity", "setting": "[19]", "value": "Non-Toxic"},
      {"measurement": "Activity", "setting": "[20]", "value": "> 20", "unit": "%"},
      {"measurement": "MIC", "setting": "[21]", "value": 2.3, "unit": "µM"},
      {"measurement": "Activity", "setting": "[22]", "value": "Toxic"}
    ]}
  ]
}
